# Experimental data as given in ChEMBL document CHEMBL4689842, “EUbOPEN Chemogenomics Library wave 1” (2021).
# Key:
# Fibroblast = assay: Incucyte cell viability with human fibroblast; assay type: toxicity, cell-based; settings: 10 µM, compound concentration 10 uM; also: filed as whole numbers so only -1 and 0 and 1 occur
# HEK-293T = assay: Multiplex assay against HEK293T; assay type: toxicity, cell-based; settings: human;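 as to Population Tubulin-Different-Phenotype (%): share of the cells with healthy nuclei that show this phenotype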
# In short: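 Hoechst33342, BioTracker Green Microtubule Cytoskeleton Dye, MitoTracker Red and Annexin V Alexa Fluor 680 were added to live cells at seeding, and imaging on a CQ1 microscope at 37°C and 5% CO2 followed compound addition. Gating by CellPathfinder machine learning separated cells into Hoechst high-intensity objects or normal cells, then normal cells into healthy, pyknosed or fragmented nuclei, then pyknosed cells into mitotic or apoptotic. Per cents of healthy-nucleus cells are reported for the tubulin, mitochondrial-mass and membrane-permeability phenotypes.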
# [1] = 12 h, 1 µM, compound concentration 1 uM, replicate 1
# [2] = 12 h, 1 µM, compound concentration 1 uM, replicate 2
# [3] = 12 h, 10 µM, compound concentration 10 uM, replicate 1
# [4] = 12 h, 10 µM, compound concentration 10 uM, replicate 2
# [5] = 24 h, 1 µM, compound concentration 1 uM, replicate 1
# [6] = 24 h, 1 µM, compound concentration 1 uM, replicate 2
# [7] = 24 h, 10 µM, compound concentration 10 uM, replicate 1
# [8] = 24 h, 10 µM, compound concentration 10 uM, replicate 2
# [9] = 48 h, 1 µM, compound concentration 1 uM, replicate 1
# [10] = 48 h, 1 µM, compound concentration 1 uM, replicate 2
# [11] = 48 h, 10 µM, compound concentration 10 uM, replicate 1
# [12] = 48 h, 10 µM, compound concentration 10 uM, replicate 2
smiles,measurement,setting,value
CC(=O)c1cc(-c2cc(C(=O)NC3CC3)ccc2C)c2ncccn12,Growth Rate,"Fibroblast; 0 h, replicate number 2, timepoint 0 hours",1
same,Growth Rate,"Fibroblast; 6 h, replicate number 1, timepoint 6 hours",0
same,Growth Rate,"Fibroblast; 12 h, replicate number 1, timepoint 12 hours",0
same,Growth Rate,"Fibroblast; 18 h, replicate number 1, timepoint 18 hours",0
same,Growth Rate,"Fibroblast; 24 h, replicate number 1, timepoint 24 hours",0
same,Population Apoptotic (%),HEK-293T; [1],51%
same,Population Fragmented Nuclei (%),HEK-293T; [1],11%
same,Population Healthy Nuclei (%),HEK-293T; [1],27%
same,Population Hoechst High Intensity Objects (%),HEK-293T; [1],12%
same,Population Membrane Permeable-Phenotype (%),HEK-293T; [1],3%
same,Population Mitochondria Different-Phenotype (%),HEK-293T; [1],59%
same,Population Mitotic Cells (%),HEK-293T; [1],48%
same,Population Normal (%),HEK-293T; [1],87%
same,Population Pyknosed Nuclei (%),HEK-293T; [1],61%
same,Population Tubulin-Different-Phenotype (%),HEK-293T; [1],36%
same,Total Cell Count,HEK-293T; [1],275
same,Population Apoptotic (%),HEK-293T; [2],16%
same,Population Fragmented Nuclei (%),HEK-293T; [2],1%
same,Population Healthy Nuclei (%),HEK-293T; [2],48%
same,Population Hoechst High Intensity Objects (%),HEK-293T; [2],3%
same,Population Membrane Permeable-Phenotype (%),HEK-293T; [2],5%
same,Population Mitochondria Different-Phenotype (%),HEK-293T; [2],17%
same,Population Mitotic Cells (%),HEK-293T; [2],83%
same,Population Normal (%),HEK-293T; [2],96%
same,Population Pyknosed Nuclei (%),HEK-293T; [2],49%
same,Population Tubulin-Different-Phenotype (%),HEK-293T; [2],21%
same,Total Cell Count,HEK-293T; [2],271
same,Population Apoptotic (%),HEK-293T; [3],50%
same,Population Fragmented Nuclei (%),HEK-293T; [3],12%
same,Population Healthy Nuclei (%),HEK-293T; [3],29%
same,Population Hoechst High Intensity Objects (%),HEK-293T; [3],15%
same,Population Membrane Permeable-Phenotype (%),HEK-293T; [3],4%
same,Population Mitochondria Different-Phenotype (%),HEK-293T; [3],81%
same,Population Mitotic Cells (%),HEK-293T; [3],49%
same,Population Normal (%),HEK-293T; [3],84%
same,Population Pyknosed Nuclei (%),HEK-293T; [3],58%
same,Population Tubulin-Different-Phenotype (%),HEK-293T; [3],39%
same,Total Cell Count,HEK-293T; [3],265
same,Population Apoptotic (%),HEK-293T; [4],22%
same,Population Fragmented Nuclei (%),HEK-293T; [4],6%
same,Population Healthy Nuclei (%),HEK-293T; [4],31%
same,Population Hoechst High Intensity Objects (%),HEK-293T; [4],4%
same,Population Membrane Permeable-Phenotype (%),HEK-293T; [4],5%
same,Population Mitochondria Different-Phenotype (%),HEK-293T; [4],38%
same,Population Mitotic Cells (%),HEK-293T; [4],77%
same,Population Normal (%),HEK-293T; [4],95%
same,Population Pyknosed Nuclei (%),HEK-293T; [4],62%
same,Population Tubulin-Different-Phenotype (%),HEK-293T; [4],21%
same,Total Cell Count,HEK-293T; [4],199
same,Population Apoptotic (%),HEK-293T; [5],51%
same,Population Fragmented Nuclei (%),HEK-293T; [5],15%
same,Population Healthy Nuclei (%),HEK-293T; [5],31%
same,Population Hoechst High Intensity Objects (%),HEK-293T; [5],13%
same,Population Membrane Permeable-Phenotype (%),HEK-293T; [5],2%
same,Population Mitochondria Different-Phenotype (%),HEK-293T; [5],42%
same,Population Mitotic Cells (%),HEK-293T; [5],48%
same,Population Normal (%),HEK-293T; [5],86%
same,Population Pyknosed Nuclei (%),HEK-293T; [5],52%
same,Population Tubulin-Different-Phenotype (%),HEK-293T; [5],26%
same,Total Cell Count,HEK-293T; [5],305
same,Population Apoptotic (%),HEK-293T; [6],10%
same,Population Fragmented Nuclei (%),HEK-293T; [6],5%
same,Population Healthy Nuclei (%),HEK-293T; [6],65%
same,Population Hoechst High Intensity Objects (%),HEK-293T; [6],2%
same,Population Membrane Permeable-Phenotype (%),HEK-293T; [6],1%
same,Population Mitochondria Different-Phenotype (%),HEK-293T; [6],16%
same,Population Mitotic Cells (%),HEK-293T; [6],89%
same,Population Normal (%),HEK-293T; [6],97%
same,Population Pyknosed Nuclei (%),HEK-293T; [6],29%
same,Population Tubulin-Different-Phenotype (%),HEK-293T; [6],25%
same,Total Cell Count,HEK-293T; [6],349
same,Population Apoptotic (%),HEK-293T; [7],46%
same,Population Fragmented Nuclei (%),HEK-293T; [7],18%
same,Population Healthy Nuclei (%),HEK-293T; [7],31%
same,Population Hoechst High Intensity Objects (%),HEK-293T; [7],17%
same,Population Membrane Permeable-Phenotype (%),HEK-293T; [7],0%
same,Population Mitochondria Different-Phenotype (%),HEK-293T; [7],76%
same,Population Mitotic Cells (%),HEK-293T; [7],53%
same,Population Normal (%),HEK-293T; [7],82%
same,Population Pyknosed Nuclei (%),HEK-293T; [7],49%
same,Population Tubulin-Different-Phenotype (%),HEK-293T; [7],38%
same,Total Cell Count,HEK-293T; [7],280
same,Population Apoptotic (%),HEK-293T; [8],28%
same,Population Fragmented Nuclei (%),HEK-293T; [8],7%
same,Population Healthy Nuclei (%),HEK-293T; [8],51%
same,Population Hoechst High Intensity Objects (%),HEK-293T; [8],3%
same,Population Membrane Permeable-Phenotype (%),HEK-293T; [8],4%
same,Population Mitochondria Different-Phenotype (%),HEK-293T; [8],33%
same,Population Mitotic Cells (%),HEK-293T; [8],71%
same,Population Normal (%),HEK-293T; [8],96%
same,Population Pyknosed Nuclei (%),HEK-293T; [8],41%
same,Population Tubulin-Different-Phenotype (%),HEK-293T; [8],30%
same,Total Cell Count,HEK-293T; [8],233
same,Population Apoptotic (%),HEK-293T; [9],44%
same,Population Fragmented Nuclei (%),HEK-293T; [9],15%
same,Population Healthy Nuclei (%),HEK-293T; [9],43%
same,Population Hoechst High Intensity Objects (%),HEK-293T; [9],14%
same,Population Membrane Permeable-Phenotype (%),HEK-293T; [9],10%
same,Population Mitochondria Different-Phenotype (%),HEK-293T; [9],22%
same,Population Mitotic Cells (%),HEK-293T; [9],55%
same,Population Normal (%),HEK-293T; [9],85%
same,Population Pyknosed Nuclei (%),HEK-293T; [9],41%
same,Population Tubulin-Different-Phenotype (%),HEK-293T; [9],28%
same,Total Cell Count,HEK-293T; [9],343
same,Population Apoptotic (%),HEK-293T; [10],8%
same,Population Fragmented Nuclei (%),HEK-293T; [10],6%
same,Population Healthy Nuclei (%),HEK-293T; [10],78%
same,Population Hoechst High Intensity Objects (%),HEK-293T; [10],4%
same,Population Membrane Permeable-Phenotype (%),HEK-293T; [10],4%
same,Population Mitochondria Different-Phenotype (%),HEK-293T; [10],6%
same,Population Mitotic Cells (%),HEK-293T; [10],91%
same,Population Normal (%),HEK-293T; [10],95%
same,Population Pyknosed Nuclei (%),HEK-293T; [10],14%
same,Population Tubulin-Different-Phenotype (%),HEK-293T; [10],21%
same,Total Cell Count,HEK-293T; [10],595
same,Population Apoptotic (%),HEK-293T; [11],57%
same,Population Fragmented Nuclei (%),HEK-293T; [11],24%
same,Population Healthy Nuclei (%),HEK-293T; [11],24%
same,Population Hoechst High Intensity Objects (%),HEK-293T; [11],17%
same,Population Membrane Permeable-Phenotype (%),HEK-293T; [11],1%
same,Population Mitochondria Different-Phenotype (%),HEK-293T; [11],63%
same,Population Mitotic Cells (%),HEK-293T; [11],42%
same,Population Normal (%),HEK-293T; [11],82%
same,Population Pyknosed Nuclei (%),HEK-293T; [11],51%
same,Population Tubulin-Different-Phenotype (%),HEK-293T; [11],36%
same,Total Cell Count,HEK-293T; [11],280
same,Population Apoptotic (%),HEK-293T; [12],17%
same,Population Fragmented Nuclei (%),HEK-293T; [12],6%
same,Population Healthy Nuclei (%),HEK-293T; [12],58%
same,Population Hoechst High Intensity Objects (%),HEK-293T; [12],3%
same,Population Membrane Permeable-Phenotype (%),HEK-293T; [12],5%
same,Population Mitochondria Different-Phenotype (%),HEK-293T; [12],29%
same,Population Mitotic Cells (%),HEK-293T; [12],82%
same,Population Normal (%),HEK-293T; [12],96%
same,Population Pyknosed Nuclei (%),HEK-293T; [12],35%
same,Total Cell Count,HEK-293T; [12],284
